Source: ChEMBL document CHEMBL4004832, “Synthesis, surfactant properties and antimicrobial activities of methyl glycopyranoside ethers” (2017)
In brackets after ≈: the same amount, converted by molar mass.

Legend:
Staphylococcus aureus [1] = assay: Antibacterial activity against methicillin-resistant Staphylococcus aureus isolate HT 2006-1004 after 18 hrs by broth microdilution assay; type: functional; settings: isolate HT 2006-1004, 18 h
Procedure, shortened: (§1)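 Staphylococcus aureus reference strains and methicillin- and daptomycin-resistant isolates tested by MIC according to CLSI guidance (M100-S17), with oxacillin as control. The endpoint is the lowest concentration with no growth in all replicates versus a negative control at 18 h. Values are reported in mmol/L.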

Enterococcus faecium [2] = assay: Antibacterial activity against Enterococcus faecium isolate 015205731401 after 18 hrs by broth microdilution assay; type: functional; settings: isolate 015205731401, 18 h
Procedure, shortened: (§2)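 Broth MIC testing on Gram-positive strains followed CLSI M100-S17 recommendations. […] Values are in mmol/L. Amoxicillin was the control for Listeria and Enterococcus strains and oxacillin for S. aureus strains.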

Enterococcus faecium [3] = assay: Antibacterial activity against Enterococcus faecium isolate 015205261801 after 18 hrs by broth microdilution assay; type: functional; settings: isolate 015205261801, 18 h
Procedure, shortened: (§3)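 Enterococcus faecium strains (reference, clinical isolates, VanA isolate) tested by MIC following CLSI recommendations (M100-S17), with amoxicillin as control. […] Values are expressed in mmol/L.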

Staphylococcus aureus [4] = assay: Antibacterial activity against Staphylococcus aureus ATCC 29213 after 18 hrs by broth microdilution assay; type: functional; settings: ATCC 29213, 18 h; procedure, shortened: as §2
Staphylococcus aureus [5] = assay: Antibacterial activity against methicillin-resistant Staphylococcus aureus LAC USA300 after 18 hrs by broth microdilution assay; type: functional; procedure, shortened: as §1
Enterococcus faecium [6] = assay: Antibacterial activity against […] Enterococcus faecium isolate 0151850763 after 18 hrs by broth microdilution assay; type: functional; settings: isolate 0151850763, 18 h; procedure, shortened: as §3
Listeria monocytogenes [7] = assay: Antibacterial activity against Listeria monocytogenes isolate 015170199001 after 18 hrs by broth microdilution assay; type: functional; settings: isolate 015170199001, 18 h; procedure, shortened: as §2
Staphylococcus aureus [8] = assay: Antibacterial activity against methicillin-resistant Staphylococcus aureus isolate HT 2004-0012 after 18 hrs by broth microdilution assay; type: functional; settings: isolate HT 2004-0012, 18 h; procedure, shortened: as §1
Staphylococcus aureus [9] = assay: Antibacterial activity against daptomycin-resistant Staphylococcus aureus isolate ST 2015-0188 after 18 hrs by broth microdilution assay; type: functional; settings: isolate ST 2015-0188, 18 h; procedure, shortened: as §1
Listeria monocytogenes [10] = assay: Antibacterial activity against Listeria monocytogenes isolate 015189074801 after 18 hrs by broth microdilution assay; type: functional; settings: isolate 015189074801, 18 h; procedure, shortened: as §2
Enterococcus faecalis [11] = assay: Antibacterial activity against Enterococcus faecalis isolate 015206179901 after 18 hrs by broth microdilution assay; type: functional; settings: isolate 015206179901, 18 h; procedure, shortened: as §2
Staphylococcus aureus [12] = assay: Antibacterial activity against daptomycin-resistant Staphylococcus aureus isolate ST 2015-0989 after 18 hrs by broth microdilution assay; type: functional; settings: isolate ST 2015-0989, 18 h; procedure, shortened: as §1
Enterococcus faecalis [13] = assay: Antibacterial activity against Enterococcus faecalis ATCC 29212 after 18 hrs by broth microdilution assay; type: functional; settings: ATCC 29212, 18 h; procedure, shortened: as §2
Staphylococcus aureus [14] = assay: Antibacterial activity against methicillin-resistant Staphylococcus aureus isolate LY 1999-0053 after 18 hrs by broth microdilution assay; type: functional; settings: isolate LY 1999-0053, 18 h; procedure, shortened: as §1
Staphylococcus aureus [15] = assay: Antibacterial activity against methicillin-resistant Staphylococcus aureus Mu3 after 18 hrs by broth microdilution assay; type: functional; settings: Mu3, 18 h; procedure, shortened: as §1
Listeria monocytogenes [16] = assay: Antibacterial activity against Listeria monocytogenes isolate 015181840701 after 18 hrs by broth microdilution assay; type: functional; settings: isolate 015181840701, 18 h; procedure, shortened: as §2
Listeria monocytogenes [17] = assay: Antibacterial activity against Listeria monocytogenes CIP 103575 after 18 hrs by broth microdilution assay; type: functional; settings: CIP 103575, 18 h; procedure, shortened: as §2
Staphylococcus aureus [18] = assay: Antibacterial activity against methicillin-resistant Staphylococcus aureus isolate HT 2002-0417 after 18 hrs by broth microdilution assay; type: functional; settings: isolate HT 2002-0417, 18 h; procedure, shortened: as §1
Staphylococcus aureus [19] = assay: Antibacterial activity against daptomycin-resistant Staphylococcus aureus isolate ST 2014-1288 after 18 hrs by broth microdilution assay; type: functional; settings: isolate ST 2014-1288, 18 h; procedure, shortened: as §1
Staphylococcus aureus [20] = assay: Antibacterial activity against Staphylococcus aureus ATCC 25923 after 18 hrs by broth microdilution assay; type: functional; settings: ATCC 25923, 18 h; procedure, shortened: as §1
Enterococcus faecium [21] = assay: Antibacterial activity against Enterococcus faecium CIP 103510 after 18 hrs by broth microdilution assay; type: functional; settings: CIP 103510, 18 h; procedure, shortened: as §3
[22] = Surfactant property of the compound in aqueous solution assessed as critical micelle concentration or minimal hydrotropic concentration
Procedure, shortened: (§4)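 Surface tension of aqueous solutions was measured by a rod method based on the Wilhelmy plate. Water was progressively concentrated with a stock surfactant solution at constant volume. At each concentration, readings continued until stable (SD of the last 5 values 0.2 mN/m). MHC or CMC and the plateau γsat were taken from the tension vs concentration curves.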

[23] = Surfactant property of the compound in water assessed as critical micelle concentration or minimal hydrotropic concentration by platinum rod based tensiometric method; procedure, shortened: as §4
Escherichia coli = assay: Antibacterial activity against Escherichia coli ATCC 8739 after 18 hrs by broth microdilution assay; type: functional; settings: ATCC 8739, 18 h
Pseudomonas aeruginosa = assay: Antibacterial activity against Pseudomonas aeruginosa ATCC 27853 after 18 hrs by broth microdilution assay; type: functional; settings: ATCC 27853, 18 h

Row | Structure (SMILES) | MIC (Staphylococcus aureus [1]) | MIC (Staphylococcus aureus [4]) | MIC (Staphylococcus aureus [5]) | MIC (Staphylococcus aureus [8]) | MIC (Staphylococcus aureus [9]) | MIC (Staphylococcus aureus [12]) | MIC (Enterococcus faecalis [13]) | MIC (Staphylococcus aureus [14]) | MIC (Staphylococcus aureus [15]) | MIC (Listeria monocytogenes [17]) | MIC (Staphylococcus aureus [18]) | MIC (Staphylococcus aureus [19]) | MIC (Staphylococcus aureus [20]) | CMC [23] | further results
1 | CCCCCCCCCCCCOC[C@H]1O[C@H](OC)[C@@H](O)[C@@H](O)[C@@H]1O | 180 µM (≈ 65.3 µg/mL) | 90 µM (≈ 32.6 µg/mL) | 90 µM (≈ 32.6 µg/mL) | 90 µM (≈ 32.6 µg/mL) | 180 µM (≈ 65.3 µg/mL) | 180 µM (≈ 65.3 µg/mL) | 40 µM (≈ 14.5 µg/mL) | 90 µM (≈ 32.6 µg/mL) | 180 µM (≈ 65.3 µg/mL) | 90 µM (≈ 32.6 µg/mL) | 90 µM (≈ 32.6 µg/mL) | 90 µM (≈ 32.6 µg/mL) | 90 µM (≈ 32.6 µg/mL) |  | MIC (Enterococcus faecium [2]): 40 µM (≈ 14.5 µg/mL); MIC (Enterococcus faecium [3]): 40 µM (≈ 14.5 µg/mL); MIC (Enterococcus faecium [6]): 40 µM (≈ 14.5 µg/mL); MIC (Listeria monocytogenes [7]): 40 µM (≈ 14.5 µg/mL); MIC (Listeria monocytogenes [10]): 20 µM (≈ 7.25 µg/mL); MIC (Enterococcus faecalis [11]): 90 µM (≈ 32.6 µg/mL); MIC (Listeria monocytogenes [16]): 40 µM (≈ 14.5 µg/mL); MIC (Enterococcus faecium [21]): 90 µM (≈ 32.6 µg/mL)
2 | CCCCCCCCCCC[C@@H]1OC[C@H]2O[C@@H](OC)[C@H](O)[C@@H](O)[C@@H]2O1 | 180 µM (≈ 64.9 µg/mL) | 180 µM (≈ 64.9 µg/mL) | 180 µM (≈ 64.9 µg/mL) | 180 µM (≈ 64.9 µg/mL) | 180 µM (≈ 64.9 µg/mL) | 180 µM (≈ 64.9 µg/mL) | 180 µM (≈ 64.9 µg/mL) | 180 µM (≈ 64.9 µg/mL) | 180 µM (≈ 64.9 µg/mL) | 40 µM (≈ 14.4 µg/mL) | 370 µM (≈ 133 µg/mL) | 180 µM (≈ 64.9 µg/mL) | 180 µM (≈ 64.9 µg/mL) |  | MIC (Enterococcus faecium [2]): 40 µM (≈ 14.4 µg/mL); MIC (Enterococcus faecium [3]): 20 µM (≈ 7.21 µg/mL); MIC (Enterococcus faecium [6]): 90 µM (≈ 32.4 µg/mL); MIC (Listeria monocytogenes [7]): 40 µM (≈ 14.4 µg/mL); MIC (Listeria monocytogenes [10]): 40 µM (≈ 14.4 µg/mL); MIC (Enterococcus faecalis [11]): 90 µM (≈ 32.4 µg/mL); MIC (Listeria monocytogenes [16]): 180 µM (≈ 64.9 µg/mL); MIC (Enterococcus faecium [21]): 90 µM (≈ 32.4 µg/mL)
3 | CCCCCCCCCCCCO[C@H]1O[C@H](CO)C(O[C@H]2O[C@H](CO)[C@@H](O)[C@H](O)[C@H]2O)[C@H](O)[C@H]1O (single isomer, unassigned) |  |  |  |  |  |  |  |  |  |  |  |  |  |  | CMC [22]: 0.15 mmol/L
4 | CCCCCCCCCCCCOC[C@H]1O[C@H](OC)[C@H](O)[C@@H](O)[C@@H]1O |  | 40 µM (≈ 14.5 µg/mL) |  |  |  |  |  |  |  | 40 µM (≈ 14.5 µg/mL) |  |  |  | 0.03 mmol/L | 
5 | CCCCCCCCC[C@@H]1OC[C@H]2O[C@H](OC)[C@H](O)[C@@H](O)[C@@H]2O1 |  |  |  |  |  |  |  |  |  |  |  |  |  | 0.15 mmol/L | 
6 | CCCCCCCCCCC[C@@H]1OC[C@H]2O[C@H](OC)[C@H](O)[C@@H](O)[C@@H]2O1 |  |  |  |  |  |  |  |  |  |  |  |  |  | > 0.06 mmol/L | 
7 | CCCCCCCCCCCCO[C@H]1[C@H](O)[C@@H](O)[C@@H](OC)O[C@@H]1CO |  |  |  |  |  |  |  |  |  |  |  |  |  | 0.046 mmol/L | 
8 | Cc1onc(-c2ccccc2)c1C(=O)N[C@@H]1C(=O)N2[C@@H]1SC(C)(C)[C@@H]2C(=O)O [OXACILLIN] | 320 µM (≈ 128 µg/mL) | 1 µM (≈ 0.401 µg/mL) | 160 µM (≈ 64.2 µg/mL) | 80 µM (≈ 32.1 µg/mL) | 160 µM (≈ 64.2 µg/mL) | 320 µM (≈ 128 µg/mL) |  | 160 µM (≈ 64.2 µg/mL) | 640 µM (≈ 257 µg/mL) |  | 160 µM (≈ 64.2 µg/mL) | 160 µM (≈ 64.2 µg/mL) | 50 µM (≈ 20.1 µg/mL) |  | 
9 | CCCCCOC[C@H]1O[C@H](OC)[C@H](O)[C@@H](O)[C@@H]1O |  | > 4000 µM |  |  |  |  | > 4000 µM |  |  | > 4000 µM |  |  |  | 35 mmol/L | MIC (Escherichia coli): > 4000 µM; MIC (Pseudomonas aeruginosa): > 4000 µM
10 | CCCCCCCCOC[C@H]1O[C@H](OC)[C@H](O)[C@@H](O)[C@@H]1O |  | 2000 µM (≈ 613 µg/mL) |  |  |  |  | > 4000 µM |  |  | 2000 µM (≈ 613 µg/mL) |  |  |  | 0.434 mmol/L | MIC (Escherichia coli): > 4000 µM; MIC (Pseudomonas aeruginosa): > 4000 µM
11 | CCCCCCCCCCCCO[C@H]1[C@H](OC)O[C@@H](C)[C@H](O)[C@H]1O | 90 µM (≈ 31.2 µg/mL) | 50 µM (≈ 17.3 µg/mL) | 90 µM (≈ 31.2 µg/mL) | 50 µM (≈ 17.3 µg/mL) | 180 µM (≈ 62.4 µg/mL) | 180 µM (≈ 62.4 µg/mL) | 50 µM (≈ 17.3 µg/mL) | 90 µM (≈ 31.2 µg/mL) | 180 µM (≈ 62.4 µg/mL) | 90 µM (≈ 31.2 µg/mL) | 90 µM (≈ 31.2 µg/mL) | 90 µM (≈ 31.2 µg/mL) | 90 µM (≈ 31.2 µg/mL) |  | MIC (Enterococcus faecium [2]): 20 µM (≈ 6.93 µg/mL); MIC (Enterococcus faecium [3]): 50 µM (≈ 17.3 µg/mL); MIC (Enterococcus faecium [6]): 50 µM (≈ 17.3 µg/mL); MIC (Listeria monocytogenes [7]): 90 µM (≈ 31.2 µg/mL); MIC (Listeria monocytogenes [10]): 90 µM (≈ 31.2 µg/mL); MIC (Enterococcus faecalis [11]): 50 µM (≈ 17.3 µg/mL); MIC (Listeria monocytogenes [16]): 90 µM (≈ 31.2 µg/mL); MIC (Enterococcus faecium [21]): 50 µM (≈ 17.3 µg/mL)
12 | CCCCCCCCCCCC(=O)OC[C@H]1O[C@H](O[C@]2(CO)O[C@H](CO)[C@@H](O)[C@@H]2O)[C@H](O)[C@@H](O)[C@@H]1O |  |  |  |  |  |  |  |  |  |  |  |  |  |  | CMC [22]: 0.25 mmol/L
